Data as given in ChEMBL document CHEMBL3992517 (J Med Chem, 2017).
Calls of active or inactive are those of the source. The calls are words filed in the database; no cut-off is given here.

Tests used:
K562 [1] = experiment: Antiproliferative activity against human K562 cells after 48 hrs by Alamar blue dye based neubauer hemocytometer method; type: functional, cell-based; settings: K562, 48 h
Outline: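 K562 human chronic myelogenous leukemia cells, mycoplasma-negative, grown at 37 °C in 5% CO2 in RPMI 1640 with 10% FBS, penicillin/streptomycin and L-glutamine. Cells were exposed to compound for 48 h and then counted on a Neubauer hemocytometer. IC50 is the concentration giving 50% growth inhibition, taken as the mean of at least three independent determinations (SD < 10%).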

[2] = (§1) Inhibition of porcine tubulin polymerization after 45 mins by turbidometric method; parameters: species or system Sus scrofa
Sus scrofa = organism: Sus scrofa; experiment: as §1
MG-63 = experiment: Antiproliferative activity against human MG63 cells after 72 hrs by SRB assay; type: functional; settings: MG-63, 72 h
Outline: (§2)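 Cell panel screen (93 tumour lines listed in text; 94 in the table), run to the DTP NCI sulforhodamine B protocol. Concentrations from 0.0001 to 10 µM. GI50 is the molar concentration giving 50% growth inhibition relative to the initial seeding number, taken from log-transformed data. zScore is reported per cell line.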

SK-N-AS = experiment: Antiproliferative activity against human SK-N-AS cells after 72 hrs by SRB assay; type: functional; outline: as §2
SK-BR-3 = experiment: Antiproliferative activity against human SK-BR-3 cells after 72 hrs by SRB assay; type: functional; settings: SK-BR-3, 72 h; outline: as §2
NCI-H82 = experiment: Antiproliferative activity against human NCI-H82 cells after 72 hrs by SRB assay; type: functional; settings: NCI-H82, 72 h; outline: as §2
IMR-90 = experiment: Antiproliferative activity against human IMR90 cells after 72 hrs by SRB assay; type: functional; settings: IMR-90, 72 h; outline: as §2
RD = experiment: Antiproliferative activity against human RD cells after 72 hrs by SRB assay; type: functional; outline: as §2
Panc1005 = experiment: Antiproliferative activity against human Panc 10.05 cells after 72 hrs by SRB assay; type: functional; settings: Panc1005, 72 h; outline: as §2
JAR = experiment: Antiproliferative activity against human JAR cells after 72 hrs by SRB assay; type: functional; outline: as §2
Caco-2 = experiment: Antiproliferative activity against human Caco2 cells after 72 hrs by SRB assay; type: functional; settings: Caco-2, 72 h; outline: as §2
[3] = Antiproliferative activity against human CLS439 cells after 72 hrs by SRB assay; type: functional; settings: CLS439, 72 h; outline: as §2
COLO-678 = experiment: Antiproliferative activity against human COLO-678 cells after 72 hrs by SRB assay; type: functional; settings: COLO-678, 72 h; outline: as §2
NCI-H292 = experiment: Antiproliferative activity against human NCI-H292 cells after 72 hrs by SRB assay; type: functional; settings: NCI-H292, 72 h; outline: as §2
PANC-1 = experiment: Antiproliferative activity against human PANC1 cells after 72 hrs by SRB assay; type: functional; settings: PANC-1, 72 h; outline: as §2
HT-29 = experiment: Antiproliferative activity against human HT-29 cells after 72 hrs by SRB assay; type: functional; settings: HT-29, 72 h; outline: as §2
JIMT-1 = experiment: Antiproliferative activity against human JIMT1 cells after 72 hrs by SRB assay; type: functional; settings: JIMT-1, 72 h; outline: as §2
SK-LMS-1 = experiment: Antiproliferative activity against human SKLMS1 cells after 72 hrs by SRB assay; type: functional; settings: SK-LMS-1, 72 h; outline: as §2
PBMC = experiment: Cytotoxicity against human PBMC after 72 hrs by SRB assay; type: cell-based
Outline: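 Resting, non-proliferating peripheral blood mononuclear cells were included in the panel and quantified by sulforhodamine B staining.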

K562 [4] = experiment: Cell cycle arrest in human K562 cells assessed as accumulation at G2/M phase up to 30 nM after 24 hrs by propidium iodide staining-based flow cytometry
[5] = biological target: Tubulin beta-5 chain (Homo sapiens) (UniProt P07437); experiment: Competitive binding affinity to beta-tubulin in human K562 cells assessed as disappearance of EBI-protein adducts at 20 to 40 uM preincubated for 2 hrs followed by EBI addition measured after 1.5 hrs by Western blot analysis; type: cell-based
Tubulin beta-5 chain (Homo sapiens), sequence (P07437 whole entry): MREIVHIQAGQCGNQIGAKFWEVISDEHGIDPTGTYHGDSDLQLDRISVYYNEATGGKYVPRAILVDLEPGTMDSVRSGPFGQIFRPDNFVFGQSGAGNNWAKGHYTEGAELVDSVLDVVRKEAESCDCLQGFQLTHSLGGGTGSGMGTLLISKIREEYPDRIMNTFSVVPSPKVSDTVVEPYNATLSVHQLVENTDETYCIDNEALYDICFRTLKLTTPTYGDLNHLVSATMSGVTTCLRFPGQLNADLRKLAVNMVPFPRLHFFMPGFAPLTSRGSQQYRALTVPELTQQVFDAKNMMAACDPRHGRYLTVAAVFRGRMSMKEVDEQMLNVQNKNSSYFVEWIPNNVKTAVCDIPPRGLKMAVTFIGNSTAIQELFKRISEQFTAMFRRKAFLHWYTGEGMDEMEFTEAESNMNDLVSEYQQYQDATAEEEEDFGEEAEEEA

SMILES: COc1cccc(N2CCN(C(=O)N3c4ccccc4Oc4ccc(Cl)cc43)CC2)c1
- IC50 (K562 [1]): 30 nM
- IC50 [2]: 800 nM

SMILES: COc1ccccc1N1CCN(C(=O)N2c3ccccc3Oc3ccc(Cl)cc32)CC1
- IC50 (K562 [1]): 30 nM
- IC50 [2]: 620 nM

SMILES: COc1ccc(CNC(=O)N2c3ccccc3Oc3ccccc32)cc1
- IC50 (K562 [1]): 19000 nM
- IC50 [2]: 9000 nM

SMILES: O=C(N1CCN(c2ccc(C(F)(F)F)cc2)CC1)N1c2ccccc2Oc2ccccc21
- IC50 (K562 [1]): > 60000 nM
- IC50 [2]: > 10000 nM

SMILES: COc1cccc(N2CCN(C(=O)N3c4ccccc4Sc4ccc(Cl)cc43)CC2)c1
- IC50 (K562 [1]): 30 nM
- IC50 [2]: 920 nM

SMILES: c1ccc2c(c1)Nc1ccccc1O2 [PHENOXAZINE]
- IC50 (K562 [1]): 16800 nM

SMILES: COc1ccc(N2CCN(C(=O)N3c4ccccc4Oc4ccccc43)CC2)cc1
- IC50 (K562 [1]): 3130 nM
- IC50 [2]: 14300 nM

SMILES: O=C(N1CCN(c2ccc(Cl)cc2)CC1)N1c2ccccc2Oc2ccccc21
- IC50 (K562 [1]): 630 nM
- IC50 [2]: 830 nM

SMILES: COc1cccc(CNC(=O)N2c3ccccc3Oc3ccccc32)c1
- IC50 (K562 [1]): 6000 nM
- IC50 [2]: 8530 nM

SMILES: COc1ccccc1N1CCN(C(=O)N2c3ccccc3Oc3ccccc32)CC1
- IC50 (K562 [1]): 20 nM
- IC50 [2]: 640 nM

SMILES: COc1ccccc1N1CCN(CC(=O)N2c3ccccc3Oc3ccccc32)CC1
- IC50 (K562 [1]): 9000 nM
- IC50 [2]: > 10000 nM

SMILES: COc1cccc(N2CCN(CC(=O)N3c4ccccc4Oc4ccccc43)CC2)c1
- IC50 (K562 [1]): 5000 nM
- IC50 [2]: > 10000 nM

SMILES: COc1ccc(N2CCN(C(=O)N3c4ccccc4Sc4ccccc43)CC2)cc1
- IC50 (K562 [1]): 3700 nM

SMILES: COc1cccc(N2CCN(C(=O)N3c4cc(Cl)ccc4Oc4ccc(Cl)cc43)CC2)c1
- IC50 (K562 [1]): 180 nM
- IC50 [2]: 900 nM

SMILES: COc1ccccc1N1CCN(C(=O)N2c3ccccc3C=Cc3ccccc32)CC1
- IC50 (K562 [1]): 450 nM
- IC50 [2]: 2830 nM

SMILES: COc1cccc(N2CCN(C(=O)N3c4ccccc4C=Cc4ccccc43)CC2)c1
- IC50 (K562 [1]): 940 nM
- IC50 [2]: 3560 nM

SMILES: COc1cccc(N2CCN(C(=O)N3c4ccccc4Oc4cc(C#N)ccc43)CC2)c1
- IC50 (K562 [1]): 7 nM
- IC50 [2]: 360 nM
- inhibition (Sus scrofa): Dose-dependent effect
- GI50 (MG-63): 1.5 nM
- GI50 (SK-N-AS): 1.4 nM
- GI50 (SK-BR-3): 1.5 nM
- GI50 (NCI-H82): 1.6 nM
- GI50 (IMR-90): 1.6 nM
- GI50 (RD): 1.7 nM
- GI50 (Panc1005): 1.7 nM
- GI50 (JAR): 1.7 nM
- GI50 (Caco-2): 7.9 nM
- GI50 [3]: 7.8 nM
- GI50 (COLO-678): 7.5 nM
- GI50 (NCI-H292): 6.7 nM
- GI50 (PANC-1): 6.5 nM
- GI50 (HT-29): 6.4 nM
- GI50 (JIMT-1): 5.9 nM
- GI50 (SK-LMS-1): 5.9 nM
- Activity (PBMC): Non-Toxic
- Activity (K562 [4]): Active

SMILES: Cc1ccc(N2CCN(C(=O)N3c4ccccc4Oc4ccccc43)CC2)cc1
- IC50 (K562 [1]): 1390 nM

SMILES: COc1cccc(N2CCN(C(=O)N3c4ccccc4Oc4ccccc43)CC2)c1
- IC50 (K562 [1]): 20 nM
- IC50 [2]: 690 nM

SMILES: COc1ccc(N2CCN(C(=O)N3c4ccccc4Oc4cc(C#N)ccc43)CC2)cc1
- IC50 (K562 [1]): 3700 nM
- IC50 [2]: 3380 nM

SMILES: N#Cc1ccc(N2CCN(C(=O)N3c4ccccc4Oc4ccccc43)CC2)cc1
- IC50 (K562 [1]): > 20000 nM
- IC50 [2]: > 10000 nM

SMILES: O=C(N1CCN(c2ccc([N+](=O)[O-])cc2)CC1)N1c2ccccc2Oc2ccccc21
- IC50 (K562 [1]): > 70000 nM
- IC50 [2]: > 10000 nM

SMILES: COc1ccccc1N1CCN(C(=O)N2c3ccccc3Sc3ccc(Cl)cc32)CC1
- IC50 (K562 [1]): 90 nM
- IC50 [2]: 510 nM

SMILES: COc1ccccc1N1CCN(C(=O)N2c3cc(Cl)ccc3Oc3ccc(Cl)cc32)CC1
- IC50 (K562 [1]): 130 nM
- IC50 [2]: 1190 nM

SMILES: COc1ccc(N2CCN(C(=O)Nc3ccccc3Oc3ccccc3)CC2)cc1
- IC50 (K562 [1]): > 10000 nM
- IC50 [2]: > 10000 nM

SMILES: COc1cccc(N2CCN(C(=O)N3c4ccccc4Sc4ccccc43)CC2)c1
- IC50 (K562 [1]): 20 nM
- IC50 [2]: 550 nM

SMILES: O=C(N1CCN(c2ccccc2)CC1)N1c2ccccc2Oc2ccccc21
- IC50 (K562 [1]): 30 nM
- IC50 [2]: 1380 nM

SMILES: O=C(N1CCN(c2ccccc2)CC1)N1c2ccccc2Sc2ccccc21
- IC50 (K562 [1]): 130 nM
- IC50 [2]: 810 nM

SMILES: COc1ccc(NC(=O)N2c3ccccc3Oc3ccccc32)cc1
- IC50 (K562 [1]): > 80000 nM
- IC50 [2]: > 10000 nM

SMILES: COc1ccc(N2CCN(C(=O)N3c4ccccc4Sc4ccc(Cl)cc43)CC2)cc1
- IC50 (K562 [1]): 1900 nM
- IC50 [2]: > 10000 nM

SMILES: COc1cccc(N2CCN(C(=O)Nc3ccccc3Oc3ccccc3)CC2)c1
- IC50 (K562 [1]): > 10000 nM
- IC50 [2]: > 10000 nM

SMILES: COc1ccccc1N1CCN(C(=O)Nc2ccccc2Oc2ccccc2)CC1
- IC50 (K562 [1]): > 10000 nM
- IC50 [2]: > 10000 nM

SMILES: COc1ccccc1N1CCN(C(=O)N2c3ccccc3Sc3ccccc32)CC1
- IC50 (K562 [1]): 20 nM
- IC50 [2]: 600 nM
- Activity [5]: Active

SMILES: COc1cccc(N2CCN(C(=O)N(c3ccccc3)c3ccccc3)CC2)c1
- IC50 (K562 [1]): 18000 nM
- IC50 [2]: > 10000 nM

SMILES: CC[C@]1(O)C[C@H]2CN(CCc3c([nH]c4ccccc34)[C@@](C(=O)OC)(c3cc4c(cc3OC)N(C)[C@H]3[C@@](O)(C(=O)OC)[C@H](OC(C)=O)[C@]5(CC)C=CCN6CC[C@]43[C@@H]65)C2)C1
- IC50 (K562 [1]): 1 nM

SMILES: COc1ccccc1N1CCN(C(=O)N2c3ccccc3CCc3ccccc32)CC1
- IC50 (K562 [1]): 840 nM
- IC50 [2]: 10700 nM

SMILES: N#Cc1ccc(N2CCN(C(=O)N3c4ccccc4Sc4ccccc43)CC2)cc1
- IC50 (K562 [1]): 390 nM

SMILES: COc1ccccc1N1CCN(C(=O)N2c3ccccc3Oc3cc(C#N)ccc32)CC1
- IC50 (K562 [1]): 30 nM
- IC50 [2]: 320 nM
